Active and inactive are the calls of the source. No cut-off for these calls is given here.
Key:
[1] = target: T1, Amine oxidase [flavin-containing] A (Homo sapiens, UniProt P21397); test: Inhibition of human purified MAO-A expressed in insect cell membranes assessed as reduction in conversion of kynuramine to 4-hydroxyquinoline by spectrophotometric assay
T1 sequence (P21397 whole entry): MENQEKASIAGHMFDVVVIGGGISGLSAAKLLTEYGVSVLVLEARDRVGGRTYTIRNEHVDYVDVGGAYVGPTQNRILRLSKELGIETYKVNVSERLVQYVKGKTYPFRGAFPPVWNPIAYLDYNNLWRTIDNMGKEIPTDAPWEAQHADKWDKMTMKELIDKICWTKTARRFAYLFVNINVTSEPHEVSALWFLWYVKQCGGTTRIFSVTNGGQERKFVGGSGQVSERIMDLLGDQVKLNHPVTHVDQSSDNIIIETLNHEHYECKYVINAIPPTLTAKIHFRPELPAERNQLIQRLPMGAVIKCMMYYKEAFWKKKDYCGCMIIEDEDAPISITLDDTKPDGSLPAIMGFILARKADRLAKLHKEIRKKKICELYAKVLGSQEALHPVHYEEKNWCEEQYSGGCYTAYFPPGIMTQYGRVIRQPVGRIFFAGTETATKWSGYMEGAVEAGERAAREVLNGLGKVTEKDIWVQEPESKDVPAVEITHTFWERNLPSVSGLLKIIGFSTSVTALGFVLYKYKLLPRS

[2] = Quenching activity of the compound assessed as reduction in resorufin fluorescence; format: functional
Summary of the method: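 Resorufin at 1 µM and 10 µM measured for fluorescence in the presence of compound at 50 µM.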

[3] = Cytotoxicity against CHOK1 cells assessed as reduction in cell viability after 24 hrs by MTT assay; format: cell-based, Cricetulus griseus; conditions: chinese hamster, CHO-K1 cells; read-out: LC50
Summary of the method: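 CHO-K1 cells grown as ECACC recommends, seeded 8000 per well; compounds from DMSO stocks diluted in F-12 with 10% FBS and 1% pen/strep (final DMSO at most 0.5%), exposed 24 h. Medium then replaced with 10 µM MTT for about 3 h, formazan dissolved in DMSO, absorbance read at 570 nm (650 nm reference). LC50 from control-subtracted triplicates by four-parameter regression; mean ± SEM of 3 independent runs.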

[4] = target: T2, peroxidase (horseradish peroxidase) (Raphanus sativus, UniProt K7N5L9); test: Inhibition of horse radish peroxidase assessed as residual activity at 50 uM by amplex red dye based fluorescence assay; conditions: horseradish peroxidase (isolated enzyme), probe Amplex Red, read-out: Activity
Summary of the method: (§1)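 HRP (0.02 U/mL) given H2O2 20 µM directly as substrate plus Ampliflu Red 20 µM in 50 mM potassium phosphate pH 7.4. Compound at 50 or 5 µM, 1% DMSO; controls DMSO only. Resorufin fluorescence read at ex 535/em 595 nm, 30°C, as remaining HRP activity.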

[5] = target: T2, peroxidase (horseradish peroxidase); test: Inhibition of horse radish peroxidase assessed as residual activity at 5 uM by amplex red dye based fluorescence assay; conditions: horseradish peroxidase (isolated enzyme), probe Amplex Red, read-out: Activity; summary of the method: as §1
[6] = Solubility of the compound at 100 uM; format: physicochemical
Summary of the method: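 Compounds checked for solubility in assay buffer at 100 µM.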

[7] = target: Amyloid beta-binding alcohol dehydrogenase (Homo sapiens, UniProt Q2L8D9); test: Inhibition of ABAD (unknown origin) assessed as residual activity at 100 uM using acetoacetyl-CoA in presence of NADH by spectrophotometric assay relative to control
Summary of the method: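 Recombinant ABAD at 0.5 µg/mL with NADH 250 µM and acetoacetyl-CoA 120 µM; compound at 100 µM in 1% DMSO, controls with matching DMSO. Buffer 10 mM HEPES, 0.5% gelatin, pH 7.4 at 37°C. NADH consumption read as falling absorbance at 340 nm; reported as % remaining activity ± SEM from two biological repeats, each with three technical repeats.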

Peroxidase = Peroxidase (Raphanus sativus, UniProt K7N5L9); test: Inhibition of horse radish peroxidase assessed as residual activity by amplex red dye based fluorescence assay; summary of the method: as §1
[8] = target: T1, Amine oxidase [flavin-containing] A; test: Inhibition of human membrane bound MAO-A expressed in insect cell membranes assessed as reduction in conversion of kynuramine to 4-hydroxyquinoline by spectrophotometric assay
Summary of the method: (§2)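 Human MAO-A or MAO-B expressed in insect cell membranes, diluted 1/4000 (A) or 1/2000 (B). Kynuramine at 2×KM: 60 µM for MAO-A, 30 µM for MAO-B. Assay in 50 mM potassium phosphate pH 7.5, 30°C, 1% DMSO, absorbance at 314 nm. Inhibitor varied over 4 orders of magnitude, up to 100 µM. Linear rates from 8-10 assays fitted by 3-parameter regression with bottom fixed at zero; IC50 ± SE of estimate.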

[9] = target: T3, Amine oxidase [flavin-containing] B (Homo sapiens, UniProt P27338); test: Inhibition of human membrane bound MAO-B expressed in insect cell membranes assessed as reduction in conversion of kynuramine to 4-hydroxyquinoline by spectrophotometric assay; summary of the method: as §2
T3 sequence (P27338 whole entry): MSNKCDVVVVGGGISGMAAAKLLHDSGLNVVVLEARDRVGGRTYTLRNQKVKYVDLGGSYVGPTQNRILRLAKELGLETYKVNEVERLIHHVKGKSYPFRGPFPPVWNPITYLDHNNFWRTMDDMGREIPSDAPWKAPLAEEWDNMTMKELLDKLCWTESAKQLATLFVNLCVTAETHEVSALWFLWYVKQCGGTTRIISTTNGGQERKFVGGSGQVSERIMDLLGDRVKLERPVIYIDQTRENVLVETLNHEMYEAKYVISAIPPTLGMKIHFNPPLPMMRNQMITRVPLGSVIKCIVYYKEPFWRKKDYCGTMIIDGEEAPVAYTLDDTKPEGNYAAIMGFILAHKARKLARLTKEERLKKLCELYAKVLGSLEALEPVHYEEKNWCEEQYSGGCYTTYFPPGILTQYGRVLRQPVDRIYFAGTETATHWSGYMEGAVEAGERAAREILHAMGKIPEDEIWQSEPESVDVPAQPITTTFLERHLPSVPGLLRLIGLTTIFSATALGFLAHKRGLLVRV

[10] = Lipophilicity of the compound assessed as capacity factor at pH 3.5 by HPLC analysis; format: physicochemical; conditions: buffer
Summary of the method: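 Capacity factor k from gradient HPLC on reversed-phase C18 in acid polar organic mode, pH ~3.5.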

T2 sequence (K7N5L9 whole entry): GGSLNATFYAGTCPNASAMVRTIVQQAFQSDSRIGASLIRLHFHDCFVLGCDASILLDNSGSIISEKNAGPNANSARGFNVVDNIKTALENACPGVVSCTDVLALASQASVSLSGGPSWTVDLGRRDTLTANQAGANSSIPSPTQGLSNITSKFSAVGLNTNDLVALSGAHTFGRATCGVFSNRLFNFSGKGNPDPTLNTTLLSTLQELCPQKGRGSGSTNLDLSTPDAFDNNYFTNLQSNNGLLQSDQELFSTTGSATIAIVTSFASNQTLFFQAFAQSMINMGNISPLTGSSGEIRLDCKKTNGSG
Chain of Peroxidase (K7N5L9 whole entry): as above

COc1ccc(NC(=S)Nc2ccc3[nH]ccc3c2)cc1OC
IC50 [1]: Not Active
Activity [2]: inactive
CC50 at 24 h [3]: 797 µM
activity at 50 µM [4]: 41.5%
activity at 5 µM [5]: 61%
solubility [6]: Soluble
Activity [7]: 93.8%

S=C(Nc1ccc(Oc2ccccc2)cc1)Nc1ccc2[nH]ccc2c1
IC50 [1]: Not Active
Activity [2]: inactive
CC50 at 24 h [3]: 36 µM
activity at 50 µM [4]: 65.6%
activity at 5 µM [5]: 73.1%
solubility [6]: Soluble
Activity [7]: 90.9%

Oc1ccc(CNC(=S)Nc2ccc3[nH]ccc3c2)cc1O
IC50 [1]: Not Active
Activity [2]: inactive
CC50 at 24 h [3]: 471 µM
activity at 50 µM [4]: 31.2%
activity at 5 µM [5]: 38.3%
solubility [6]: Soluble
IC50 (Peroxidase): 0.8 µM
Activity [7]: 81.5%

O=C(c1ccccc1)c1ccc(NC(=S)Nc2ccc3[nH]ccc3c2)cc1
IC50 [1]: Not Active
Activity [2]: inactive
CC50 at 24 h [3]: 20 µM
activity at 50 µM [4]: 71.4%
activity at 5 µM [5]: 79.1%
solubility [6]: Soluble
Activity [7]: 80.4%

Oc1ccccc1NC(=S)Nc1ccc2[nH]ccc2c1
IC50 ([1]; read-out: IC50): 39 µM
Activity [2]: inactive
CC50 at 24 h [3]: 509 µM
IC50 ([8]; read-out: IC50): 14 µM
activity at 50 µM [4]: 36.9%
activity at 5 µM [5]: 43.9%
solubility [6]: Soluble
IC50 (Peroxidase): 0.8 µM
Activity [7]: 85%
IC50 ([9]; read-out: IC50): 4 µM

S=C(Nc1ccccc1)Nc1ccc2[nH]ccc2c1
IC50 ([1]; read-out: IC50): > 30 µM
Activity [2]: inactive
CC50 at 24 h [3]: 337 µM
IC50 ([8]; read-out: IC50): 57.5 µM
activity at 50 µM [4]: 46.1%
activity at 5 µM [5]: 81.4%
solubility [6]: Soluble
Activity [7]: 85.8%
IC50 ([9]; read-out: IC50): 60 µM

COc1ccc(NC(=S)Nc2ccc3[nH]ccc3c2)cc1
IC50 ([1]; read-out: IC50): 36 µM
Activity [2]: inactive
CC50 at 24 h [3]: 476 µM
IC50 ([8]; read-out: IC50): 36 µM
activity at 50 µM [4]: 46.5%
activity at 5 µM [5]: 67.6%
solubility [6]: Soluble
Activity [7]: 91.3%
IC50 ([9]; read-out: IC50): 37 µM

Oc1ccc(NC(=S)Nc2ccc3[nH]ccc3c2)cc1Cl
IC50 ([1]; read-out: IC50): 58 µM
K [10]: 3.76
Activity [2]: inactive
CC50 at 24 h [3]: 447 µM
IC50 ([8]; read-out: IC50): 58 µM
activity at 50 µM [4]: 26.4%
activity at 5 µM [5]: 39.9%
solubility [6]: Soluble
IC50 (Peroxidase): 1.01 µM
Activity [7]: 49.1%
IC50 ([9]; read-out: IC50): 8.6 µM

CC(=O)c1ccc(NC(=S)Nc2ccc3[nH]ccc3c2)cc1
IC50 ([1]; read-out: IC50): 67 µM
Activity [2]: inactive
CC50 at 24 h [3]: 154 µM
activity at 50 µM [4]: 41.8%
activity at 5 µM [5]: 66.3%
solubility [6]: Soluble
Activity [7]: 79.2%

CCOC(=O)c1ccc(NC(=S)Nc2ccc3[nH]ccc3c2)cc1
IC50 ([1]; read-out: IC50): 71 µM
Activity [2]: inactive
CC50 at 24 h [3]: 123 µM
activity at 50 µM [4]: 36.6%
activity at 5 µM [5]: 65.8%
solubility [6]: Soluble
Activity [7]: 74.6%

COc1ccc(CNC(=S)Nc2ccc3[nH]ccc3c2)cc1
IC50 [1]: Not Active
Activity [2]: inactive
CC50 at 24 h [3]: 232 µM
activity at 50 µM [4]: 54.4%
activity at 5 µM [5]: 83.5%
solubility [6]: Soluble
Activity [7]: 88.5%

Oc1ccc(NC(=S)Nc2ccc3[nH]ccc3c2)cc1
IC50 [1]: Not Active
Activity [2]: inactive
CC50 at 24 h [3]: 848 µM
IC50 ([8]; read-out: IC50): > 100 µM
activity at 50 µM [4]: 31%
activity at 5 µM [5]: 41.5%
solubility [6]: Soluble
IC50 (Peroxidase): 1.01 µM
Activity [7]: 90.9%
IC50 ([9]; read-out: IC50): 17 µM

COC(=O)c1cc(NC(=S)Nc2ccc3[nH]ccc3c2)ccc1O
IC50 [1]: Not Active
Activity [2]: inactive
CC50 at 24 h [3]: 423 µM
IC50 ([8]; read-out: IC50): > 100 µM
activity at 50 µM [4]: 42.2%
activity at 5 µM [5]: 61.2%
solubility [6]: Soluble
Activity [7]: 90%
IC50 ([9]; read-out: IC50): 31 µM

Cc1ccc(NC(=S)Nc2ccc3[nH]ccc3c2)c(O)c1
IC50 [1]: Not Active
Activity [2]: inactive
CC50 at 24 h [3]: 370 µM
IC50 ([8]; read-out: IC50): 24 µM
activity at 50 µM [4]: 36.2%
activity at 5 µM [5]: 47.3%
solubility [6]: Soluble
Activity [7]: 87.2%
IC50 ([9]; read-out: IC50): 3.2 µM

OCc1ccc(NC(=S)Nc2ccc3[nH]ccc3c2)cc1
IC50 [1]: Not Active
Activity [2]: inactive
CC50 at 24 h [3]: 1080 µM
activity at 50 µM [4]: 51.4%
activity at 5 µM [5]: 88.2%
solubility [6]: Soluble
Activity [7]: 84.2%

S=C(Nc1ccc(Br)cc1)Nc1ccc2[nH]ccc2c1
IC50 ([1]; read-out: IC50): 5.9 µM
K [10]: 4.355
Activity [2]: inactive
CC50 at 24 h [3]: 220 µM
IC50 ([8]; read-out: IC50): 23 µM
activity at 50 µM [4]: 52.8%
activity at 5 µM [5]: 82%
solubility [6]: Soluble
Activity [7]: 83%
IC50 ([9]; read-out: IC50): 58 µM

CC(=O)Nc1ccc(NC(=S)Nc2ccc3[nH]ccc3c2)cc1
IC50 ([1]; read-out: IC50): 71 µM
Activity [2]: inactive
CC50 at 24 h [3]: 1040 µM
IC50 ([8]; read-out: IC50): 70 µM
activity at 50 µM [4]: 39.3%
activity at 5 µM [5]: 68.1%
solubility [6]: Soluble
Activity [7]: 93%
IC50 ([9]; read-out: IC50): 37 µM

Oc1cc(Cl)ccc1NC(=S)Nc1ccc2[nH]ccc2c1
IC50 ([1]; read-out: IC50): 39 µM
Activity [2]: inactive
CC50 at 24 h [3]: 251 µM
IC50 ([8]; read-out: IC50): 6.3 µM
activity at 50 µM [4]: 35.9%
activity at 5 µM [5]: 58.9%
solubility [6]: Soluble
Activity [7]: 76%
IC50 ([9]; read-out: IC50): 0.3 µM

COc1ccc2nc(NC(=O)Nc3ccccc3)sc2c1 [FRENTIZOLE]
IC50 [1]: Not Active
CC50 at 24 h [3]: 31 µM
IC50 [8]: Not Active
IC50 [9]: Not Active

Oc1cccc(NC(=S)Nc2ccc3[nH]ccc3c2)c1
IC50 [1]: Not Active
Activity [2]: inactive
CC50 at 24 h [3]: 977 µM
activity at 50 µM [4]: 50.9%
activity at 5 µM [5]: 81.4%
solubility [6]: Soluble
Activity [7]: 91.6%

S=C(Nc1ccc2[nH]ccc2c1)Nc1cccc2cnccc12
IC50 ([1]; read-out: IC50): 24 µM
Activity [2]: inactive
CC50 at 24 h [3]: > 400 µM
IC50 ([8]; read-out: IC50): 24 µM
activity at 50 µM [4]: 47.9%
activity at 5 µM [5]: 63.3%
solubility [6]: Soluble
Activity [7]: 96.5%
IC50 ([9]; read-out: IC50): 4 µM

Source: ChEMBL document CHEMBL4177525, “Synthesis and evaluation of frentizole-based indolyl thiourea analogues as MAO/ABAD inhibitors for Alzheimer's disease treatment” (Bioorg Med Chem, 2017)
